Among the data in ChEMBL document CHEMBL1157510, “Bioactive cembrane diterpenoids of Anisomeles indica” (J Nat Prod, 2008) are IC50 and Activity values, retold here.

Usually IC50 stands for the concentration needed to halve the response being measured. A lower IC50 goes with higher potency.

The source made the active and inactive calls. The calls are words filed in the database; no cut-off is given here.

In assay [1] the test system is Platelet. The assay is described as follows: Inhibition of collagen-induced human platelet aggregation by light transmission aggregometer. In kind it is functional, cell-based. The method in brief: (§1)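 Human platelet suspension was preincubated with DMSO or compound at 37 °C for 3 min, stirring at 1200 rpm, before the activator was added. Aggregation was followed turbidimetrically in a light-transmission aggregometer.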

The subject of assay [2] is Platelet. Kind of assay: Inhibition of thrombin-induced human platelet aggregation by light transmission aggregometer. Type of assay: functional, cell-based. In a few lines:
as §1

The next assay concerns HepG2. The assay is described as follows: Cytotoxicity against human HepG2 cells after 3 days by MTT assay. Type of assay: functional, cell-based. As to conditions: for IC50: HepG2, 72 h. The method in brief: (§2)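 Freshly trypsinized cells were seeded at 5000-10 000 per well, and compounds were added from DMSO stocks. After 3 days of culture, attached cells were given MTT (0.5 mg/mL, 1 h) and then solubilized in DMSO. Absorbance was read at 550 nm. IC50 is the concentration that cut cell growth by 50%. Values are the mean of two to three separate experiments, each in triplicate.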
(Tetrazolium assays rely on reduction of a dye to a coloured formazan, in cell work by metabolically active cells.)

The next assay relates to Hep 3B2. The assay is described as follows: (§3) Cytotoxicity against human Hep3B cells after 3 days by MTT assay. In kind it is functional, cell-based. In a few lines: as §2
For another assay, the system named is A549. The assay is described as follows: Cytotoxicity against human A549 cells after 3 days by MTT assay. In kind it is functional, cell-based. To be noted: for IC50: A549, 72 h. In a few lines: as §2
The test system of another assay is MDA-MB-231. The assay is described as follows: Cytotoxicity against human MDA-MB-231 cells after 3 days by MTT assay. Type of assay: functional, cell-based. To be noted: for IC50: MDA-MB-231, 72 h. In a few lines: as §2
The test system of another assay is MCF7. The assay is described as follows: Cytotoxicity against human MCF7 cells after 3 days by MTT assay. As to conditions: for IC50: MCF7, 72 h. Type of assay: functional, cell-based. The method in brief:
as §2

The nature of assay [3]: as §3. Type of assay: functional, cell-based, Hep 3B2. As to conditions: 72 h. In a few lines:
as §2

In the case of `CC(=O)Oc1ccccc1C(=O)O` [ASPIRIN], the values for the IC50 in the assay with Platelet [1] and with Platelet [2] were 153 µM and greater than 100 µM, respectively.
Regarding `C=C1C(=O)O[C@H]2/C=C(\C)C[C@@H]3C=C(C/C=C/[C@@](C)(OO)CC[C@H]12)C(=O)O3`, the result in the assay on HepG2, in the assay with Hep 3B2, in the assay with A549, in the assay on MDA-MB-231 and in the assay with MCF7 was inactive. Moreover, the figures for the IC50 in the assay on Platelet [1] and with Platelet [2] were greater than 100 µM and 11.9 µM, respectively.
For the compound `C=C1CC[C@H]2C(=C)C(=O)O[C@@H]2/C=C(\C)C[C@H]2C=C(CCC1=O)C(=O)O2`, the IC50 in the assay on HepG2 was 10 µM; in assay [3], greater than 10 µM; with A549, greater than 10 µM; in the assay with MDA-MB-231, 9.8 µM; in the assay with MCF7, greater than 10 µM. Moreover, the result in the assay on Platelet [1] and in the assay with Platelet [2] was inactive.
`C=C1C(=O)O[C@H]2/C=C(\C)C[C@@H]3C=C(CC/C=C(\C)CC[C@H]12)C(=O)O3`: the IC50 in the assay on HepG2 came out at 10 µM; in assay [3] it was 7.4 µM; in the assay on A549 it was 9.6 µM; with MDA-MB-231, 9.5 µM; in the assay on MCF7 it was 9.5 µM; in the assay on Platelet [1], 19.7 µM. The compound further yielded an IC50 with Platelet [2] greater than 100 µM.
Consider `C=C1C(=O)O[C@H]2/C=C(\C)C[C@@H]3C=C(CC[C@H]4O[C@@]4(C)CC[C@H]12)C(=O)O3`, for which the IC50 is 10 µM in the assay on HepG2; 9.3 µM in assay [3]; 8.8 µM with A549; greater than 10 µM in the assay with MDA-MB-231; greater than 10 µM in the assay with MCF7; greater than 100 µM with Platelet [1]. In the assay on Platelet [2], this compound displayed a 50% inhibitory concentration (IC50) of 4.8 µM.
Regarding `C=C1C(=O)O[C@H]2/C=C(\C)C[C@@H]3C=C(C/C=C/[C@@](C)(O)CC[C@H]12)C(=O)O3`, the IC50 was 10 µM in the assay on HepG2; greater than 10 µM in assay [3]; 9.9 µM in the assay with A549; greater than 10 µM with MDA-MB-231; greater than 10 µM in the assay on MCF7; greater than 100 µM in the assay on Platelet [1]. This compound also registered an IC50 with Platelet [2] of 20 µM.
Consider `C=C1CC[C@@H]2C(=C)C(=O)O[C@H]2/C=C(\C)C[C@@H]2C=C(CC[C@H]1O)C(=O)O2`, for which the result in the assay on HepG2, with Hep 3B2, with A549, in the assay on MDA-MB-231 and in the assay with MCF7 was inactive. In addition, the IC50 in the assay on Platelet [1] was 41.9 µM; with Platelet [2] it was greater than 100 µM.
Consider `C=C1C(=O)O[C@H]2/C=C(\C)C[C@@H]3C=C(CC[C@@H](OO)C(=C)CC[C@H]12)C(=O)O3`, for which the outcome in the assay on HepG2, in the assay with Hep 3B2, with A549, in the assay with MDA-MB-231, with MCF7 and in the assay on Platelet [1] was inactive. Also, the result with Platelet [2] was inactive.
Regarding `COc1cccc2c1C(=O)c1c(O)c3c(c(O)c1C2=O)C[C@@](O)(C(=O)CO)C[C@@H]3O[C@H]1C[C@H](N)[C@H](O)[C@H](C)O1` [DOXORUBICIN], the IC50 was 0.82 µM in the assay with HepG2, 0.48 µM in assay [3], 0.4 µM in the assay with A549 and 0.07 µM in the assay on MDA-MB-231.
